In ChEMBL document CHEMBL2424628, “Discovery of potent and selective nonsteroidal indazolyl amide glucocorticoid receptor agonists” (Bioorg Med Chem Lett, 2013):

Key:
Glucocorticoid receptor = target: T1, Glucocorticoid receptor (Homo sapiens, UniProt P04150); assay: Binding affinity to glucocorticoid receptor (unknown origin) by fluorescence polarization assay
T1 sequence (P04150 whole entry): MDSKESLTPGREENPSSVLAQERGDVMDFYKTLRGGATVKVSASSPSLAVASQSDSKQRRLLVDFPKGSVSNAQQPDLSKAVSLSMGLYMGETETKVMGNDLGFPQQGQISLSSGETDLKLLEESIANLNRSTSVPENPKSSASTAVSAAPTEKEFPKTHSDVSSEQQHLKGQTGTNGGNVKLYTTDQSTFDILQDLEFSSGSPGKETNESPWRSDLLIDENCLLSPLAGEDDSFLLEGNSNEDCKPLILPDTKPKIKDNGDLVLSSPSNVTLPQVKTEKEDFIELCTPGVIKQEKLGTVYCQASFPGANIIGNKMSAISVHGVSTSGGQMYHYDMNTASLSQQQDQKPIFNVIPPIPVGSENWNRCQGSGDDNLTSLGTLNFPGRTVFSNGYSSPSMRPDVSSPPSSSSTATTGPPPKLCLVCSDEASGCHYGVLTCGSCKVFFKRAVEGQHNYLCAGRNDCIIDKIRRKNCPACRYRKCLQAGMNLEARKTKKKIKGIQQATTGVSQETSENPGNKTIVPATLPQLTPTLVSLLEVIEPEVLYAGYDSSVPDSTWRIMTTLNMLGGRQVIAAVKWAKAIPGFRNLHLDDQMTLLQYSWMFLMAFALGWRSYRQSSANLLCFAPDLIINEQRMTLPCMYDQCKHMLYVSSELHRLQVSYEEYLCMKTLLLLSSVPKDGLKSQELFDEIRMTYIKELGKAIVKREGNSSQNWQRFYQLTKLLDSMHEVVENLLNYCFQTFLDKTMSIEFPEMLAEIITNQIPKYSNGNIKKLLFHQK

Homo sapiens [1] = organism: Homo sapiens; assay: Selectivity ratio of Ki for progesterone receptor (unknown origin) to Ki for glucocorticoid receptor (unknown origin)
Homo sapiens [2] = organism: Homo sapiens; assay: Selectivity ratio of Ki for androgen receptor (unknown origin) to Ki for glucocorticoid receptor (unknown origin)
Androgen receptor = target: T2, Androgen receptor (Homo sapiens, UniProt P10275); assay: Binding affinity to androgen receptor (unknown origin) by fluorescence polarization assay
T2 sequence (P10275 whole entry): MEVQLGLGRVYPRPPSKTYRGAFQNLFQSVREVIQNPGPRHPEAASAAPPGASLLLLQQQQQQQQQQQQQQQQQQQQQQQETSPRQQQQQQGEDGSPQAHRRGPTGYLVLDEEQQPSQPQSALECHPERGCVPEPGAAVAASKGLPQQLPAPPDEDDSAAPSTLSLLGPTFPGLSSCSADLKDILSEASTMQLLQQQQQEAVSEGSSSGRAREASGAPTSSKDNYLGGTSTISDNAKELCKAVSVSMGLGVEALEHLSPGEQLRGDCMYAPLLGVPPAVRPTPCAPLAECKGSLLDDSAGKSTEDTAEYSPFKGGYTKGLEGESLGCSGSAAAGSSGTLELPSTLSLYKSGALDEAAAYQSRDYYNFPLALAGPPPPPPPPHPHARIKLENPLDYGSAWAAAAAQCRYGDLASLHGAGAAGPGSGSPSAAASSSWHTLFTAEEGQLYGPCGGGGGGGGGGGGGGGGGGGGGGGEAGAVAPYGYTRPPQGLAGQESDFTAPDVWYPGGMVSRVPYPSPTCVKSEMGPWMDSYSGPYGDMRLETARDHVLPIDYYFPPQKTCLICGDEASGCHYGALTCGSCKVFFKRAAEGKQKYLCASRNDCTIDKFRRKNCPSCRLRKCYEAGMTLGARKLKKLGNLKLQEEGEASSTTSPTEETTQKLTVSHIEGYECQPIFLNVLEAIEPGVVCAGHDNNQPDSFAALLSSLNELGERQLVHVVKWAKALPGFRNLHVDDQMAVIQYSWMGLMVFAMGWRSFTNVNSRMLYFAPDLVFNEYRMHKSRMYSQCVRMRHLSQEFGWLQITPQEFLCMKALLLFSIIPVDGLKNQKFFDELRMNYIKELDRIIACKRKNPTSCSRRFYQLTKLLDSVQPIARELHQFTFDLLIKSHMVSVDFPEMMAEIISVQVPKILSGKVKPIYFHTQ
Method in brief: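 Fluorescence polarization competition between test compound and a fluorescently labeled ligand for full-length receptor or its ligand binding domain. IC50 from a four-parameter logistic fit of the polarization signal, converted to Ki with Cheng–Prusoff […]. Means of duplicate experiments.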

[3] = target: T3, Glucocorticoid receptor (Homo sapiens) (UniProt P04150); assay: Agonist activity at glucocorticoid receptor in human A549 cells assessed as inhibition of PMA-induced AP-1 activation by luciferase reporter gene assay relative to dexamethasone; type: cell-based
T3 sequence (whole entry): T1 sequence (P04150 whole entry)
Method in brief: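 A549 lung epithelial cells stably carrying a luciferase reporter with 5 copies of the AP-1 response element; AP-1 induced with PMA (15 ng/ml). Compound inhibition of induction read as decreased luciferase. […] Means of two or more experiments in triplicate.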

| Ki (Glucocorticoid receptor) | Ratio Ki (Homo sapiens [1]) | Ratio Ki (Homo sapiens [2]) | Ki (Androgen receptor) | Efficacy [3] | Compound |
| --- | --- | --- | --- | --- | --- |
| 5.1 nM | 10 | > 1000 | > 25000 nM | 93% | CC(C)(C(=O)Nc1nncs1)[C@@H](c1ccccc1)c1ccc2c(cnn2-c2ccc(F)cc2)c1 |
| 6.7 nM | 10 | > 1000 | > 25000 nM | 50% | CC(C)(C(=O)Nc1nncs1)[C@H](c1ccccc1)c1ccc2c(cnn2-c2ccc(F)cc2)c1 |
